Only some compounds are listed: those with a hit (about 29% of all), similar ones and a draw of the others.
CYP2C19 activ: increases human CYP2C19 enzyme activity; 96,000 tested, under 10 active; recombinant CYP2C19, luciferin-H EGE luminescence; active compounds read high; 0 = fully inhibited enzyme, 1 = untreated enzyme; activation factor at 5 µM;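 active = activation factor of at least 2 at 5 µM in the primary screen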;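 also: 0 = wells with 2.5 mM tranylcypromine and 1 = vehicle-only wells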
CYP2C9 inhib: human CYP2C9 inhibition; actives 20% (n = 96,000); inhibition, % at 5 µM; P11712; CYP2C9 Supersomes, luciferin-H conversion, luminescence;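 active = blocking of liver enzyme CYP2C9 beyond about 50% at 5 µM, limit read from the data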
Target sequence (P11712 whole entry, looked up): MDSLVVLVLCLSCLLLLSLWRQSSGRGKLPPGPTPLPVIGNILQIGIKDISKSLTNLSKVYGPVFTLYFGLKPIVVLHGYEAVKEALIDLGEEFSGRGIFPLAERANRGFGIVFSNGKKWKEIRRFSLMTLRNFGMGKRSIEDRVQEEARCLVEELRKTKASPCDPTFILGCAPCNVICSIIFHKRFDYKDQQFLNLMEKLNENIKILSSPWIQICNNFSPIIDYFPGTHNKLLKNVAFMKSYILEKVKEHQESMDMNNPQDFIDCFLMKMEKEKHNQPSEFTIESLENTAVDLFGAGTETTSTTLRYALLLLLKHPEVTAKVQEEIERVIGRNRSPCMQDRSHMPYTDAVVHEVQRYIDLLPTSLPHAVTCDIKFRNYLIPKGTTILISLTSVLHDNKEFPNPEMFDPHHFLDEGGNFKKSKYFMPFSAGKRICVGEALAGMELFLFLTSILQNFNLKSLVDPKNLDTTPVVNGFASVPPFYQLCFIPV
CYP2C9 act: CYP2C9 (human) activation | P11712 | recombinant CYP2C9, luciferin-H conversion, luminescence; active compounds read high; factor 1 = untreated enzyme, 0 = blocked | activation factor at 5 µM | actives 1.4% (n = 96,000) | AID 1024;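 active = activation factor of 2 or more for CYP2C9 at a 5 µM dose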;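 also: 0 = sulfaphenazole-blocked wells and 1 = vehicle-only wells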
tolC growth inh: E. coli tolC mutant growth inhibition; E. coli BW25113 tolC mutant growth, OD615; growth inhibition, % at 10 µM (by protocol); actives 2.2% (n = 65,000); AID 573;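 active = growth inhibition at or above a cutoff equal to the mean over every tested compound plus 3 SD, cut at about 60% in these data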;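 also: growth measured after 20 h incubation at 37 °C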
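Assay system: tolC-deleted E. coli BW25113. Medium: kanamycin-containing LB broth (50 µg/mL). Dosing: 10 µM final, single dose. Timing: bacterial growth with compound for 20 h at 37 °C. Detection: A615 absorbance measurement. Read-out basis: growth inhibition in percent.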
Ecoli WT expand: blocks growth of wild type E. coli BW25113; OD600 absorbance; growth inhibition, % at 100 µM; actives 0.15% (n = 98,000); AID 710;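 active = growth inhibition above about 50% at one test dose, limit read from the data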;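 also: growth measured after 20 h incubation at 37 °C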
CYP2C19 inh: blocks human cytochrome P450 2C19; P33261; CYP2C19 Supersomes, luciferin-H EGE luminescence, 30 min; inhibition, % at 5 µM; actives 21% (n = 96,000); AID 778;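 active = CYP2C19 inhibition above a set limit at 5 µM in the primary screen, cut at about 50% in these data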;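 also: plate controls were negative control wells for no effect and 2.5 mM tranylcypromine positive control for full effect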
* = called active by the depositor; nt = no result shown.

SMILES | CYP2C19 activ | CYP2C9 inhib | CYP2C9 act | tolC growth inh | Ecoli WT expand | CYP2C19 inh
S=C(c1ccccc1)N(c1ccccc1)c1ccccc1 | 0.1 | 31 | 0.7 | nt | -10 | 94*
Cc1noc(C)c1COC(=O)c1ccc(S(=O)(=O)NCc2ccco2)cc1 | 0.3 | 100* | 0 | 14 | 5 | 72*
COc1ccc(/C=c2/sc3n(c2=O)C(c2ccccc2OC)C2=C(N=3)c3ccccc3CC2)cc1O (stereo unspecified) | 1 | 33 | 0.7 | nt | -19 | -1
Cc1cc(C)cc(NC(=O)c2cccn2-c2ncc(C(F)(F)F)cc2Cl)c1 | 0.5 | 20 | 0.8 | nt | -10 | 50
O=C(c1ccco1)N1CCN(c2ccccc2F)CC1 | 0.9 | -16 | 1.2 | nt | -3 | 14
Cc1ccccc1NC(=O)CN(c1ccc(F)cc1)S(C)(=O)=O | 0.7 | 7 | 0.9 | -4 | 0 | 33
O=C(CCNS(=O)(=O)c1ccc(Cl)cc1)N1CCC2(O)CCCCC2C1 (stereo unspecified) | 1.1 | 16 | 0.8 | -8 | 4 | -9
O=C(NC1CCCC1)C1CCCN1S(=O)(=O)c1cccc2cccnc12 (stereo unspecified) | 0.4 | 4 | 1 | -11 | 4 | 59*
CCC(C(=O)NC1CCCC1)N(Cc1ccc2c(c1)OCO2)C(=O)c1snc(C(N)=O)c1N (stereo unspecified) | 0.1 | 44 | 0.6 | 5 | -3 | 92*
CCCCC1CCC(C(=O)Nc2ccccc2)CC1 (stereo unspecified) | 0.9 | 41 | 0.6 | nt | -11 | 7
Cc1nn(C)c2ncc(C(=O)c3cc(F)ccc3O)cc12 | 0 | 68* | 0.3 | nt | 1 | 95*
COc1ccc(F)cc1S(=O)(=O)N1CC(C)CC(C)C1 (stereo unspecified) | 0.4 | 23 | 0.8 | nt | 11 | 65*
Cc1ccc(Cn2cccc(NC(=O)NC3CCCCC3)c2=O)cc1 | 0.4 | 33 | 0.7 | nt | 1 | 65*
CCC(CC)NCc1ccc(OC)cc1OC | 1.2 | -12 | 1.1 | 7 | 4 | -15
CO/N=C/NC(=O)NOCc1ccc(Cl)cc1Cl | 0.5 | 14 | 0.9 | nt | 4 | 52*
CC1CC(C)CN(CC(C)(C)NS(=O)(=O)c2ccccc2)C1 (stereo unspecified) | 0.2 | 48 | 0.5 | -12 | 5 | 79*
CC12CCC(C(=O)N3CCCc4ccccc43)(CC1=O)C2(C)C (stereo unspecified) | 0.6 | 5 | 1 | 8 | 3 | 44
CCn1c(SCC(=O)c2ccc3c(c2)OCCO3)nnc1-c1ccco1 | 0 | 39 | 0.6 | 20 | 3 | 96*
COc1cc(CNc2ccccc2SC)ccc1O | 0.1 | 34 | 0.7 | -6 | 14 | 87*
Cc1nc(NCCc2ccc(S(N)(=O)=O)cc2)c2c(C)c(C)sc2n1 | 1 | -6 | 1.1 | nt | -3 | -4
COC(=O)c1cc(NC(=O)c2ccccc2)c(=O)oc1C/C=N\OCc1ccc(Cl)cc1Cl | 0.9 | -3 | 1 | nt | -11 | 7
Cc1cc(C)c(C(=O)C2OC(=O)C(C)(C)C(=O)C2(C)C)c(C)c1 (stereo unspecified) | 0.1 | 90* | 0.1 | nt | -16 | 92*
COC(=O)CCc1c(C)[nH]c(C(=O)OCc2ccccc2)c1C | 0.4 | 36 | 0.6 | 2 | 6 | 62*
COc1ccc(CCN(C(=O)c2ccc(F)cc2)C2=CC3CCC(C2)N3C)cc1OC (stereo unspecified) | 1 | 0 | 1 | 4 | nt | 1
Cc1cccc(NC(=O)CSc2nc3ccc(N4C(=O)c5ccccc5C4=O)cc3s2)c1C | 0.7 | 70* | 0.3 | nt | -7 | 30
SMILES | CYP2C19 activ | CYP2C9 inhib | CYP2C9 act | tolC growth inh | Ecoli WT expand | CYP2C19 inh
Cc1nc(-c2ccc3c(c2)OCO3)cs1 | 0.8 | -11 | 1.1 | -8 | 7 | 18
CCc1nnc(NC(=O)CSc2nccn2-c2cc(C)cc(C)c2)s1 | 0.9 | 58* | 0.4 | 9 | -2 | 13
c1ccc(OCCSc2ncnc3nc[nH]c23)cc1 | nt | nt | nt | 11 | nt | nt
CN(/C(=N\S(=O)(=O)c1ccccc1)C(F)(F)F)c1ccccc1 | 0.7 | -3 | 1 | nt | 5 | 29
Nc1ccc(N2CCN(C(=O)c3cccs3)CC2)cc1 | 0 | 71* | 0.3 | nt | 6 | 97*
COc1ccc(N2Cc3cccc(C(=O)NC(C)CCc4ccco4)c3C2=O)cc1 (stereo unspecified) | 0.2 | 92* | 0.1 | 37 | -8 | 85*
Cc1cc(OC(C)C(=O)N/N=C/CC(C)c2ccccc2)ccc1Cl (stereo unspecified) | 0.3 | 25 | 0.8 | nt | 0 | 74*
COc1ccc(NC(=O)NCc2ccncc2)cc1 | 0.7 | 60* | 0.4 | nt | 8 | 31
c1ccc2c(c1)nnn2Cc1nnc2sc(-c3ccncc3)nn12 | 0.2 | 57* | 0.4 | 3 | -9 | 78*
COc1ccc(C2(O)CCN(Cc3nnnn3Cc3ccc(C)cc3)CC2)cc1 | 0.5 | 63* | 0.4 | 12 | 1 | 51*
Cc1csc(NC(=O)c2cccc(S(=O)(=O)N3CCCCC3)c2)n1 | 0.7 | 24 | 0.8 | 40 | 11 | 26
CC(=O)N=C1SC2CS(=O)(=O)CC2N1c1cccc(Cl)c1Cl (stereo unspecified) | 0.9 | 66* | 0.3 | -15 | -5 | 11
COC(=O)c1cc(Br)c(=O)n(-c2ccc(OC)cc2)c1 | 0.4 | 12 | 0.9 | -8 | -7 | 55*
O=c1oc2c3c4c(cc2c2c1CCC2)OCCN4CCC3 | 0.7 | -1 | 1 | 21 | 1 | 28
O=C(CSc1ncn(-c2ccccc2)n1)Nc1ccc2c(c1)OCCO2 | 0.6 | 46 | 0.5 | 0 | -8 | 43
CN(C)C(/C=C/Nc1ccc(F)cc1)=C(C#N)C#N | 0.4 | 32 | 0.7 | nt | 6 | 59*
Cc1ccc(Nc2nc(C(=O)NCc3ccco3)cs2)cc1 | 0.1 | 91* | 0.1 | 9 | -1 | 86*
O=C1N/C(=N\N=C\c2cccnc2)SC1Cc1ccc(SC(F)F)cc1 (stereo unspecified) | 1 | 53* | 0.5 | nt | -9 | 2
Cc1onc(-c2ccccc2)c1C(=O)N1CCc2ccccc21 | 0.1 | 41 | 0.6 | 11 | 4 | 90*
CC1=C(C(=O)Nc2ccccc2)C2(CCCCC2)C(C#N)=C(SCC(N)=O)N1 | 0.5 | 46 | 0.5 | nt | -2 | 47
CCC(=O)Nc1ccc(NC(=O)c2ccccn2)cn1 | 1.1 | -24 | 1.2 | -4 | -18 | -8
O=C(NCCCN1CCCC1=O)c1cccc(C(F)(F)F)c1 | 0.6 | 77* | 0.2 | -3 | 0 | 45

Screens deposited in PubChem by several laboratories.
